Experimental data from ChEMBL document CHEMBL1131035, “Tripeptide aldehyde inhibitors of human rhinovirus 3C protease: design, synthesis, biological evaluation, and cocrystal structure solution of P1 glutamine isosteric replacements” (J Med Chem, 1998).
Where a name gives a salt, the structure may show the parent alone. Starred links: 1 amine or outer side, 2 acyl side, 3 side chain; linkers in the order of their positions; H or OH if unused. Non-standard residues stand in square brackets, D forms with d. Residues, ends and D or L forms follow the SMILES beside them. Groups on a side chain read outwards from the residue. *: point of attachment. Met(O) = CS(=O)CC[C@H](N)C(=O)O; Isobutyryl = CC(C)C(=O)*; Cbz = O=C(OCc1ccccc1)*; Dap = NC[C@H](N)C(=O)O; Boc = CC(C)(C)OC(=O)*; CO = O=C([*:1])[*:2]; Propionyl = CCC(=O)*; Tfa = O=C(C(F)(F)F)*; Bz = O=C(c1ccccc1)*; Ms = CS(=O)(=O)*; Moc = COC(=O)*; For = O=C*

Key:
[1] = Therapeutic Index against HRV-14 virus infection; type: organism-based; settings: rhinovirus b14, H1-HeLa cells; read-out: TI
Procedure, shortened: (§1)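 Cell protection assay in H1-HeLa cells infected with the named HRV serotype, using virus stocks propagated in H1-HeLa cells. Values reported are the 50% effective concentration (EC50), the 50% toxic concentration (TC50) and the therapeutic index (TI).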

[2] = test system: Human rhinovirus sp.; test: Effective concentration in HRV-14 infected H1- HeLa cells by protection assay.; type: functional, organism-based; procedure, shortened: as §1
[3] = Toxic concentration on HRV-14 infected H1- HeLa cells by protection assay.; type: toxicity, cell-based; settings: human, H1-HeLa cells infected with HRV-14; read-out: TC50 (the source's name); procedure, shortened: as §1
[4] = molecular target: T1, Human rhinovirus A protease (Human rhinovirus sp., UniProt Q4U254); test: Binding affinity against HRV-14 3C protease.
T1 sequence (Q4U254 whole entry): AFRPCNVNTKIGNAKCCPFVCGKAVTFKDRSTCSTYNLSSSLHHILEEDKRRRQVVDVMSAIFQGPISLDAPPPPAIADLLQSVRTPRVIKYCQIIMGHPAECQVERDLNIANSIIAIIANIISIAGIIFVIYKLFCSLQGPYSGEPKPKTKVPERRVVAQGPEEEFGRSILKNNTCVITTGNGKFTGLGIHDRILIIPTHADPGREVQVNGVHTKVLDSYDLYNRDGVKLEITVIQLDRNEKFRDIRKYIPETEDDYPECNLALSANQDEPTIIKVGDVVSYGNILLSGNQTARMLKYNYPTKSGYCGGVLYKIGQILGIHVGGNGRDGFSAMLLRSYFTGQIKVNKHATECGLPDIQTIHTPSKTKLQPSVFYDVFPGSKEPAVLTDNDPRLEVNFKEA
Procedure, shortened: (§2)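 Recombinant 3C protease of the named HRV serotype, expressed and purified. Ki was determined by a continuous fluorescence resonance energy transfer cleavage assay, with 5 mM dithiothreitol included in the assay. Reported standard deviation ±10%.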

[5] = test system: HeLa; test: Effective concentration was measured on HRV-16 infected H1- HeLa cells by protection assay.; type: functional, cell-based; settings: Homo sapiens; procedure, shortened: as §1
[6] = molecular target: T1, Human rhinovirus A protease; test: Binding affinity was measured against HRV-89 3C protease; procedure, shortened: as §2
[7] = test system: HeLa; test: Effective concentration was measured on HRV-2 infected H1- HeLa cells by protection assay.; type: functional, cell-based; settings: Homo sapiens; procedure, shortened: as §1
[8] = Toxic concentration was measured on HRV-16 infected H1- HeLa cells by protection assay.; type: ADME, cell-based; settings: human, H1-HeLa cells infected with HRV-16; read-out: TC50 (the source's name); procedure, shortened: as §1
[9] = Toxic concentration was measured on HRV-2 infected H1- HeLa cells by protection assay.; type: ADME, cell-based; settings: human, H1-HeLa cells infected with HRV-2; read-out: TC50 (the source's name); procedure, shortened: as §1
[10] = Toxic concentration was measured on HRV-89 infected H1- HeLa cells by protection assay.; type: ADME, cell-based; settings: human, H1-HeLa cells infected with HRV-89; read-out: TC50 (the source's name); procedure, shortened: as §1
[11] = test system: HeLa; test: Effective concentration was measured on HRV-89 infected H1- HeLa cells by protection assay.; type: functional, cell-based; settings: Homo sapiens; procedure, shortened: as §1
[12] = molecular target: T1, Human rhinovirus A protease; test: Binding affinity was measured against HRV-2 3C protease; procedure, shortened: as §2
[13] = molecular target: T1, Human rhinovirus A protease; test: Binding affinity was measured against HRV-16 3C protease; procedure, shortened: as §2

| SMILES | selectivity ratio [1] | EC50 [2] | CC50 [3] | Ki [4] | also measured |
| --- | --- | --- | --- | --- | --- |
| CC(C)C[C@H](NC(=O)OCc1ccccc1)C(=O)N[C@@H](Cc1ccccc1)C(=O)N[C@H](C=O)CCC#N | 4 | 8000 nM | 31000 nM | 190 nM | – |
| CC(C)C[C@H](NC(=O)OCc1ccccc1)C(=O)N[C@@H](Cc1ccccc1)C(=O)N[C@H](C=O)CCC(=O)NC(c1ccccc1)(c1ccccc1)c1ccccc1 | – | > 15800 nM | 15800 nM | 40 nM | – |
| CC(C)C[C@H](NC(=O)OCc1ccccc1)C(=O)N[C@@H](Cc1ccccc1)C(=O)N[C@H](C=O)CNC(=O)c1ccno1 | 40 | 1500 nM | 59500 nM | 5 nM | – |
| CC(C)C[C@H](NC(=O)OCc1ccccc1)C(=O)N[C@@H](Cc1ccccc1)C(=O)N[C@H](C=O)CNC=O (Cbz-Leu-Phe-[Dap](For)-aldehyde) | 129 | 1600 nM | 206000 nM | 73 nM | – |
| CC(C)C[C@H](NC(=O)OCc1ccccc1)C(=O)N[C@@H](Cc1ccccc1)C(=O)N[C@H](C=O)CNC(=O)C(C)C (Cbz-Leu-Phe-[Dap](Isobutyryl)-aldehyde) | 5 | 4000 nM | 18000 nM | 18 nM | – |
| CC(C)C[C@H](NC(=O)OCc1ccccc1)C(=O)N[C@@H](Cc1ccccc1)C(=O)N[C@H](C=O)CNC(=O)N(C)C (Cbz-Leu-Phe-[Dap]([CO-NMe2])-aldehyde) | 47 | 2100 nM | 99000 nM | 10 nM | – |
| CC(C)C[C@H](NC(=O)OCc1ccccc1)C(=O)N[C@@H](Cc1ccccc1)C(=O)N[C@H](C=O)CN1CCCC1=O | > 25 | 4000 nM | > 100000 nM | 52 nM | – |
| CC(C)C[C@H](NC(=O)OCc1ccccc1)C(=O)N[C@@H](Cc1ccccc1)C(=O)N[C@H](C=O)CCC(N)=O (Cbz-Leu-Phe-Gln-aldehyde) | 6 | 66000 nM | 398000 nM | 3600 nM | – |
| CC(=O)N(C)C[C@@H](C=O)NC(=O)[C@H](Cc1ccccc1)NC(=O)[C@H](CC(C)C)NC(=O)OCc1ccccc1 | 19 | 5200 nM | 100000 nM | 469 nM | – |
| CC(C)C[C@H](NC(=O)OCc1ccccc1)C(=O)N[C@@H](Cc1ccccc1)C(=O)N[C@H](C=O)CNC(=O)OC(C)(C)C (Cbz-Leu-Phe-[Dap](Boc)-aldehyde) | 28 | 2000 nM | 56200 nM | 66 nM | – |
| COC(=O)NC[C@@H](C=O)NC(=O)[C@H](Cc1ccccc1)NC(=O)[C@H](CC(C)C)NC(=O)OCc1ccccc1 (Cbz-Leu-Phe-[Dap](Moc)-aldehyde) | 11 | 5000 nM | 56200 nM | 132 nM | – |
| CC(C)C[C@H](NC(=O)OCc1ccccc1)C(=O)N[C@@H](Cc1ccccc1)C(=O)N[C@H](C=O)CC[S+](C)[O-] (stereo partly drawn) (Cbz-Leu-Phe-[Met(O)]-aldehyde) | > 22 | 4500 nM | > 100000 nM | 5 nM | – |
| CCC(=O)NC[C@@H](C=O)NC(=O)[C@H](Cc1ccccc1)NC(=O)[C@H](CC(C)C)NC(=O)OCc1ccccc1 (Cbz-Leu-Phe-[Dap](Propionyl)-aldehyde) | > 77 | 1300 nM | > 100000 nM | 7 nM | – |
| CC(C)C[C@H](NC(=O)OCc1ccccc1)C(=O)N[C@@H](Cc1ccccc1)C(=O)N[C@H](C=O)CNC(=O)c1ccccc1 (Cbz-Leu-Phe-[Dap](Bz)-aldehyde) | 51 | 1000 nM | 51200 nM | 12 nM | – |
| CC(C)C[C@H](NC(=O)OCc1ccccc1)C(=O)N[C@@H](Cc1ccccc1)C(=O)N[C@H](C=O)CNS(C)(=O)=O (Cbz-Leu-Phe-[Dap](Ms)-aldehyde) | 3 | 20000 nM | 63000 nM | 640 nM | – |
| CC(C)C[C@H](NC(=O)OCc1ccccc1)C(=O)N[C@@H](Cc1ccccc1)C(=O)N[C@H](C=O)CNC(=O)C(F)(F)F (Cbz-Leu-Phe-[Dap](Tfa)-aldehyde) | 14 | 1800 nM | 25000 nM | 146 nM | – |
| CC(=O)NC[C@@H](C=O)NC(=O)[C@H](Cc1ccccc1)NC(=O)[C@H](CC(C)C)NC(=O)OCc1ccccc1 (Cbz-Leu-Phe-[Dap](Ac)-aldehyde) | 132 | 2400 nM | 316000 nM | 6 nM | EC50 [5]: 2100 nM; Ki [6]: 36 nM; EC50 [7]: 3100 nM; CC50 [8]: > 100000 nM; CC50 [9]: > 100000 nM; CC50 [10]: > 100000 nM; EC50 [11]: 2200 nM; Ki [12]: 160 nM; Ki [13]: 69 nM |
| CC(C)C[C@H](NC(=O)OCc1ccccc1)C(=O)N[C@@H](Cc1ccccc1)C(=O)N[C@H](C=O)CCC(=O)N(C)C (Cbz-Leu-Phe-Glu(NMe2)-aldehyde) | 48 | 1300 nM | 63000 nM | 5 nM | – |
